# pKd: −log10 of the molar value.
# How the values were obtained:
# [1] = Binding affinity to Escherichia coli N-terminal 6 his tagged BamA barrel domain (421 to 810 residues) assessed as dissociation constant measured after 15 mins by microscale thermophoresis analysis
# Summary of the method: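 Microscale thermophoresis with E. coli BamA at 50 nM in 50 mM HEPES pH 7.6, 5 mM MgCl2, 0.05% Tween. Ligand stock was in water and diluted in HEPES buffer. It was tested from the highest soluble concentration, mostly 2 mM, in 1:1 serial dilution over 16 samples. A labeling/fluorescence pretest was run for each sample.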
# Acinetobacter baumannii [2] = experiment: Antibacterial activity against Acinetobacter baumannii DSM-30007 assessed as reduction in bacterial growth measured after 24 hrs; format: functional
# Acinetobacter baumannii [3] = experiment: Antibacterial activity against Acinetobacter baumannii NCTC 13301 assessed as reduction in bacterial growth measured after 24 hrs; format: functional
# Acinetobacter baumannii [4] = experiment: Antibacterial activity against Acinetobacter baumannii ATCC 17978 assessed as reduction in bacterial growth measured after 24 hrs; format: functional
# Pseudomonas aeruginosa [5] = experiment: Antibacterial activity against multidrug resistant Pseudomonas aeruginosa 83979 clinical isolate assessed as reduction in bacterial growth measured after 24 hrs; format: functional
# Pseudomonas aeruginosa [6] = experiment: Antibacterial activity against multidrug resistant Pseudomonas aeruginosa 84389 clinical isolate assessed as reduction in bacterial growth measured after 24 hrs; format: functional
# Pseudomonas aeruginosa [7] = experiment: Antibacterial activity against Pseudomonas aeruginosa PA14 DSM 19882 assessed as reduction in bacterial growth measured after 24 hrs; details: PA14 DSM 19882, 24 h
compound,measurement,setting,value
C[C@@H](O)[C@@H]1NC(=O)[C@H]2NC(=O)[C@H](CC(=O)O)NC(=O)[C@@H](N)Cc3c[nH]c4c(cccc34)O[C@@H]2c2c[nH]c3cc(ccc23)[C@H](CCCN)[C@@H](C(=O)N[C@@H](CCCNC(=N)N)C(=O)N[C@@H](Cc2c[nH]c3ccccc23)C(=O)O)NC1=O,pKd,[1],4.65
C[C@@H](O)[C@@H]1NC(=O)[C@H]2NC(=O)[C@H](CC(N)=O)NC(=O)[C@@H](N)Cc3c[nH]c4c(cccc34)O[C@@H]2c2c[nH]c3cc(ccc23)[C@H](CCCN)[C@@H](C(=O)N[C@@H](CCC(N)=O)C(=O)N[C@@H](Cc2c[nH]c3ccccc23)C(=O)O)NC1=O,pKd,[1],5.66
N=C(N)NCCC[C@H](NC(=O)[C@H]1NC(=O)[C@H](CO)NC(=O)[C@H]2NC(=O)[C@H](CCC(N)=O)NC(=O)[C@@H](N)Cc3c[nH]c4c(cccc34)O[C@@H]2c2c[nH]c3cc(ccc23)[C@@H]1CCCN)C(=O)N[C@@H](Cc1c[nH]c2ccccc12)C(=O)O,MIC,Acinetobacter baumannii [2],2 µg/mL
same,MIC,Acinetobacter baumannii [3],8 µg/mL
same,MIC,Acinetobacter baumannii [4],16 µg/mL
same,MIC,Pseudomonas aeruginosa [5],8 µg/mL
same,MIC,Pseudomonas aeruginosa [6],16 µg/mL
same,MIC,Pseudomonas aeruginosa [7],16 µg/mL
